Screening results (PubChem BioAssay)
HCT116 PTEN-null: suppresses growth of cells with PTEN deletion; HCT116 PTEN-null viability, CellTiter-Glo, 60 h; active compounds read low; viability, % at 10 µM; 140,000 tested, 1.2% active; AID 827;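 active = viability at or below a set limit, 4 SD under the median of all tested compounds, cut at about 3.7% in these data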;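 note: PTEN knockout HCT116 line with beta catenin targeted HCT116 as companion control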
HCT116 bCat-KO: beta-catenin-lacking colon tumor cell growth suppression. HCT116 beta-catenin knockout viability, CellTiter-Glo, 60 h; active compounds read low. viability, % at 10 µM. 140,000 tested, 1.5% active;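 active = viability at or under a set limit, the compound median less 4 SD, cut at about 6% in these data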;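 note: 0% = Hyamine 1622 control at 20 µM and 100% = untreated cell control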
HUVEC prolif 384: blocks proliferation of human endothelial cells. 86,000 tested, 1.1% active. HUVEC proliferation, CellTiter-Glo luminescence, 72 h; active compounds read low. viability, % at 10 µM (by protocol). AID 648;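 active = viability at or below 30%; inactive = viability above 30%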;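 note: 100% = median luminescence of DMSO-only cell control wells on each plate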
H69AR growth 86K: blocks growth of human H69AR lung tumor cells; H69AR lung tumor viability, ATP luminescence, 72 h; active compounds read low; viability, % at 10 µM; 85,000 tested, 6% active; AID 598;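 active = viability at or below 40%; inactive = viability above 40%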;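 note: multidrug resistant small cell line overexpressing MRP-1 efflux transporter; 100% = mean luminescence of untreated control wells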
Fibroblast inh: blocks proliferation of human lung fibroblasts | LL 47 human lung fibroblast viability, ATP luminescence; active compounds read low | AID 719 | viability, % at 10 µM | 85,000 tested, 1.1% active;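 active = viability at or below 50% in the single dose screen; inactive = viability above 50%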;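 note: compound exposure lasted 72 h before the ATP readout; 100% = median luminescence of untreated cell-only wells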
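Signal: luminescent ATP detection, CellTiter-Glo; assay system: LL 47 human lung fibroblasts; input: 1,150 cells/well; incubation: overnight cell rest, 72 h compound treatment at 37 °C; measure: % viability versus median cells-only luminescence; medium: IMEM growth medium with 15% fetal bovine serum; dosing: compound addition at 0.1% DMSO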
PTK2B oligo ant: antagonists of human Pyk2 oligomerization; Q14289; Q293 cells, Pyk2 FERM NanoBiT luminescence; active compounds read low; z-score (the deposit names both 25 µM and 10 µM); 99,000 tested, 0.83% active; AID 1347419;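 active = Z-score of -3 or lower, scaled per plate to the spread of control and sample wells; inactive = z-score above -3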;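 note: negative z-score means lost luminescence so less FERM oligomerization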
Numbers without * were called inactive; nt = not tested or not shown. The sample as a whole holds a higher share of hits than the screen did.

SMILES	HCT116 PTEN-null	HCT116 bCat-KO	HUVEC prolif 384	H69AR growth 86K	Fibroblast inh	PTK2B oligo ant
Cc1cc(C)nc(NS(=O)(=O)c2ccc(N/C=C/C(=O)c3ccc(Cl)c(Cl)c3)cc2)n1	76	87	nt	nt	nt	nt
COc1cc(/C=C/C(=O)c2ccc(Cl)s2)cc(OC)c1O	4	4.5*	nt	nt	nt	-1.8
CC(=O)c1cccc(NC(=O)C(Sc2ncnc3ccccc23)c2ccccc2)c1 (stereo not given)	68	83	nt	nt	nt	nt
Cc1ccccc1S(=O)(=O)NC1OC(=O)C(Cl)=C1Cl (stereo not given)	107	101	100	7.1*	96	0.75
Cc1ccc(NCC(=O)N/N=C\C(Br)=C\c2ccccc2)cc1	2.7*	2.6*	100	74	100	0.21
Fc1ccc(C2=CC(c3ccc(Br)o3)n3ncnc3N2)cc1 (stereo not given)	84	83	nt	nt	nt	nt
CCOc1nc(-c2ccccc2)ccc1-c1noc(-c2ccc(OC)c(OC)c2)n1	nt	nt	71	32*	99	nt
Cc1cc(NC(c2ccc(Cl)cc2)c2ccc3cccnc3c2O)no1 (stereo not given)	10	4.3*	11*	48	8.1*	-0.87
Cc1noc(C)c1COc1ccc(C(=O)OCc2nnc(-c3ccc(Cl)cc3)o2)cc1	98	104	104	86	106	3.3
COCCCNC(=O)Cn1nc(-c2ccc(C)cc2)ccc1=O	95	93	100	97	106	0.03
O=C(COc1ccc2ccccc2c1CN1CCOCC1)N1CCc2ccccc21	42	47	69	105	84	-0.12
O=C(CC1C(=O)NCCN1C(=O)Nc1ccccc1)Nc1ccc2c(c1)OCO2 (stereo not given)	105	99	91	nt	95	-1.2
O=C(Nc1ncccn1)c1cc([N+](=O)[O-])cc([N+](=O)[O-])c1	81	99	nt	nt	nt	nt
O=c1cc(Nc2ccc3c(c2)OCCO3)[nH]c(=O)n1Cc1ccc(F)cc1	86	91	85	96	94	-1.9
CCOC(=O)c1ccc(NC(=O)CSc2nc(NC(=O)c3ccccc3)c3c(C)c(C)oc3n2)cc1	66	81	93	22*	97	-0.89
COc1ccccc1Nc1nc(-c2sc(NC(=O)c3ccco3)nc2C)cs1	56	47	nt	nt	nt	nt
COC(=O)c1cc(=O)n(Cc2ccc3c(c2)OCO3)c(=Nc2ccccc2)s1	15	21	54	12*	89	nt
O=C(Nc1cccc(NC(=O)c2ccc(-c3ccc(Br)cc3)o2)c1)c1ccco1	36	39	54	35*	70	-2.3
C=C(C)CNC(=S)Nc1sc2c(c1C(=O)OCC)CC(C)(C)OC2	95	86	nt	nt	nt	nt
O=C(c1cc2n(n1)C(C(F)(F)F)CC(c1ccco1)N2)N1CCN(c2ccccn2)CC1 (stereo not given)	101	98	98	96	106	-0.73
Cn1cnc([N+](=O)[O-])c1S(=O)(=O)c1ccc(Cl)cc1	1.7*	1.6*	nt	nt	nt	nt
COc1cc2c(cc1OC)C(c1cccc(OC)c1OC)CC(=O)N2 (stereo not given)	76	85	89	104	89	-1.7
CCN(CC)c1ccc(NC2=C(Cl)C(=O)c3ccccc3C2=O)cc1	0.5*	0.8*	nt	nt	nt	nt
CCn1c(N2CCN(C(=S)NCCc3ccccc3)CC2)nc2ccccc21	85	86	nt	nt	nt	-0.1
CCOC(=O)Cn1c(=O)oc2cc(S(=O)(=O)Nc3cc(OCC)ccc3OCC)ccc21	75	76	100	110	97	-1.1
SMILES	HCT116 PTEN-null	HCT116 bCat-KO	HUVEC prolif 384	H69AR growth 86K	Fibroblast inh	PTK2B oligo ant
COc1ccc(OC)c(N2C(N)=C(C#N)C(c3ccc(OC)c(O)c3)C3=C2CC(C)(C)CC3=O)c1 (stereo not given)	nt	nt	86	16*	97	nt
Cc1ccc(C)c(S(=O)(=O)C(C#N)c2nc3ccccc3nc2N2CC(C)OC(C)C2)c1 (stereo not given)	78	74	70	39*	86	-0.21
COCCNC(=O)/C(C#N)=C/c1c(N2CC(C)OC(C)C2)nc2ccccn2c1=O (stereo not given)	93	92	nt	nt	nt	0.4
COC(=O)c1ccc(NC2(C#N)C(=O)Nc3ccccc32)cc1 (stereo not given)	88	87	86	23*	95	-1.1
CCn1cc(Cl)c(C(=O)N2N=C(c3ccc4ccccc4c3)CC2c2ccccc2O)n1 (stereo not given)	29	42	nt	nt	nt	nt
Cc1cc(C)nc(N(C#N)CCOc2ccc(Cl)cc2)n1	99	91	98	103	97	-4.2*
CN1CCN(NS(=O)(=O)c2cccs2)CC1	96	91	nt	nt	nt	nt
O=C(CSc1ccccc1)Nc1ccc(N2CCOCC2)cc1	92	84	85	6.8*	91	0.1
O=C(NC1CCCCCC1)C1CCN(S(=O)(=O)c2ccc(F)cc2)CC1	83	78	106	32*	91	0.92
Cc1cc(C)c2nc(C(F)(F)F)c(C#N)c(N)c2c1	101	84	41	40*	95	-0.53
CCN(CC)S(=O)(=O)c1cccc(C(=O)Nc2nc3cc4c(cc3s2)OCCO4)c1	54	39	104	22*	95	-3.5*
N#C/C(=C/c1ccc(CNC(=O)C(=O)Nc2cc(Cl)cc(Cl)c2)o1)C(=O)NCc1cccnc1	94	82	nt	nt	nt	nt
CCn1c(SCc2ccc(F)cc2)nnc1-c1nn(-c2ccccc2)ccc1=O	90	95	nt	nt	nt	-0.35
Cc1nc2c3ccccc3nc(SCC(=O)N3CC(C)CC(C)C3)n2n1 (stereo not given)	97	103	80	20*	97	-0.3
c1ccc(-c2oc3ncnc(NCCN4CCOCC4)c3c2-c2ccccc2)cc1	65	76	59	36*	84	-1.5
COc1cccc(-n2nc(C(=O)N3CC(C)CC(C)C3)c3ccccc3c2=O)c1 (stereo not given)	100	95	107	85	96	-0.49
O=c1cc(CN2CCN(S(=O)(=O)c3ccc4c(c3)OCCO4)CC2)c2ccc(O)cc2o1	86	83	nt	nt	nt	-3.9*
CCS(=O)(=O)N1CCN(S(=O)(=O)c2ccccc2)CC1	98	101	91	92	94	0.91
COc1cc(OC)c(C2=NOC(C(=O)O)C2)cc1Cl (stereo not given)	96	111	106	93	91	0.78
CCN(CC(=O)Nc1cccc(Br)c1)Cc1nc2ccccc2c(=O)[nH]1	79	83	nt	nt	nt	-0.37
Nc1c(C(=O)NCCN2CCOCC2)c2nc3ccccc3nc2n1-c1cccc(F)c1	95	97	94	50	98	-0.54
Cc1nc([N+](=O)[O-])c(Br)n1CC(=O)c1ccc(Br)cc1	4	3.0*	33	-0.4*	25*	-1
CC1CC(C)CN(CC(=O)N2CCCc3c2c(=O)oc2ccc(OCc4ccccc4)cc32)C1 (stereo not given)	13	3.5*	80	90	95	1.1
COc1cc(NC(=S)N2CCCC(CO)C2)c(OC)cc1Cl (stereo not given)	98	104	nt	nt	nt	nt
CC(C)OC(=O)/C(=C/c1cccnc1)NC(=O)c1ccccc1	85	93	nt	nt	nt	nt
